Assay results taken from ChEMBL document CHEMBL1687928, “Discovery, optimization, and pharmacological characterization of novel heteroaroylphenylureas antagonists of C-C chemokine ligand 2 function” (J Med Chem, 2011).
Active and inactive are the calls of the source. The calls are words filed in the database; no cut-off is given here.

Tests used:
[1] = Half life in rat at 5 mg/kg, po; format: ADME, organism-based; parameters: dose 5 mg/kg, route oral; conditions: in vivo
[2] = biological target: CYP2C9 (Homo sapiens, UniProt P11712); experiment: Inhibition of CYP2C9 at 1 uM; format: ADME
Chain of CYP2C9 (P11712 whole entry): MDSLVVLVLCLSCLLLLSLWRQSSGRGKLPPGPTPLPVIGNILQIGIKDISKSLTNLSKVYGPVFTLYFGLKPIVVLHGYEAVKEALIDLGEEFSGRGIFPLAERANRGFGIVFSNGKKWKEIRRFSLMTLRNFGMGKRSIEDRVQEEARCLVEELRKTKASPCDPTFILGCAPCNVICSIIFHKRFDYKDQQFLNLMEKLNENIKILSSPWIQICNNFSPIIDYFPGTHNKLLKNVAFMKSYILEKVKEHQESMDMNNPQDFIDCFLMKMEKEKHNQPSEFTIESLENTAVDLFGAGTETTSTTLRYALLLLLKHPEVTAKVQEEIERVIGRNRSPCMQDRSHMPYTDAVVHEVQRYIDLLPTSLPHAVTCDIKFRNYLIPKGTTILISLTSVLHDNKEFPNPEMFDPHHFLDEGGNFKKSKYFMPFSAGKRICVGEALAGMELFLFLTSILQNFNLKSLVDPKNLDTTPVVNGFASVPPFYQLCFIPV

[3] = biological target: CYP3A4 (Homo sapiens, UniProt P08684); experiment: Inhibition of CYP3A4 at 1 uM; format: ADME
Chain of CYP3A4 (P08684 whole entry): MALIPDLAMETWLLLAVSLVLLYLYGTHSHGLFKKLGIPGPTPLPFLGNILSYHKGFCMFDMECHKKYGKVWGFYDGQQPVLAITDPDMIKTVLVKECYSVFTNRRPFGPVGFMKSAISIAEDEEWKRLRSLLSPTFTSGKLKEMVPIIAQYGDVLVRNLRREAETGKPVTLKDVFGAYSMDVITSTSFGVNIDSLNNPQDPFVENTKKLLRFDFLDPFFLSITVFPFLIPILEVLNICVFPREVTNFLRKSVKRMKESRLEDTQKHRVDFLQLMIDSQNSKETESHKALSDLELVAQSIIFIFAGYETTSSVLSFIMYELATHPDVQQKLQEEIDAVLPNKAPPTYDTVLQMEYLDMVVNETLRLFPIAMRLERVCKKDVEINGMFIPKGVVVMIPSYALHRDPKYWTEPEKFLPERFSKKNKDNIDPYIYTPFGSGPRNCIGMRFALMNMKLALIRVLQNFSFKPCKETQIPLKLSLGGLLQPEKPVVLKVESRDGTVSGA

[4] = tested on: Rattus norvegicus; experiment: Drug uptake in collagen-induced Lewis rat bone marrow at 2 to 30 mg/kg, po measured 5 hrs post last dose; format: functional, organism-based
How it was run: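 In the rat collagen-induced arthritis study (oral b.i.d. dosing for 28 days), compound concentration was measured in plasma, tarsal homogenates and thigh-bone marrow. Samples were taken 5 h after the last dose on day 28.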

[5] = Aqueous solubility of the compound at pH 1.2; format: physicochemical
[6] = tested on: Mus musculus; experiment: Antiinflammatory activity in complete Freund's adjuvant-induced C57BL/6 mouse assessed as delay in autoimmune encephalomyelitis disease progression at 30 mg/kg, po BID; format: functional
How it was run: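 MOG33-55 peptide emulsion given subcutaneously to C57BL/6 mice, with intravenous pertussis vaccine (350 ng) right after and again 48 h later. Compound dissolved at 4 mg/mL in 3% aqueous Tween 80 (stored at 4 C), or water as vehicle, given orally b.i.d. from the day of immunization (day 0). Mice monitored daily for disease onset and clinical score (0–5 scale).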

[7] = tested on: Mus musculus; experiment: Toxicity in ICR mouse at 100 mg/kg, po administered as single dose; format: organism-based; parameters: dose 100 mg/kg, route oral; conditions: in vivo
[8] = biological target: CYP2D6 (Homo sapiens, UniProt P10635); experiment: Inhibition of CYP2D6 at 100 uM; format: ADME
Chain of CYP2D6 (P10635 whole entry): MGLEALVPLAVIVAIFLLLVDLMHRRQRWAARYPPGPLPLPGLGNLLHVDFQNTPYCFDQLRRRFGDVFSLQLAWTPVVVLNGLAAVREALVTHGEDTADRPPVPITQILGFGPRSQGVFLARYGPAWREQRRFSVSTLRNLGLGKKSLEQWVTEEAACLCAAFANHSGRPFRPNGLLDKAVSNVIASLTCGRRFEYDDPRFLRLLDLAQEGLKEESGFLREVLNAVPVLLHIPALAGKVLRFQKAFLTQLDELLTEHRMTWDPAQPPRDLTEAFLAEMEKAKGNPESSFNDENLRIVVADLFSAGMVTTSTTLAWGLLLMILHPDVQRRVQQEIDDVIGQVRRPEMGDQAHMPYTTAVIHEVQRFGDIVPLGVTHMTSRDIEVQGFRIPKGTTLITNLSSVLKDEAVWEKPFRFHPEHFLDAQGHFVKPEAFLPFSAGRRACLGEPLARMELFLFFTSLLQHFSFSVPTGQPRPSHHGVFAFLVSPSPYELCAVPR

[9] = species on record: Mus musculus; experiment: Antiinflammatory activity in Freund's adjuvant-induced C57BL/6 mouse assessed as decrease in inflammatory cell infiltrates in cerebellum; format: functional, organism-based
How it was run: (§1)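 C57BL/6 mice were immunized s.c. with a MOG33-55 peptide emulsion and given pertussis vaccine (350 ng i.v.) right away and again 48 h later. From day 0, compound in 3% aqueous Tween 80 (4 mg/mL) or water was dosed orally b.i.d. Tissue cellular infiltrate was scored 0–5, from few small perivascular/meningeal infiltrates up to very large extensive infiltrate.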

[10] = tested on: Mus musculus; experiment: Toxicity in ICR mouse at 30 mg/kg, po QD for 14 days; format: organism-based; parameters: dose 30 mg/kg, route oral; conditions: in vivo, 336 h
How it was run: (§2)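 Repeated-dose study in 6-week-old male ICR mice. Vehicle or 30, 100 or 300 mg/kg was given orally once daily for 14 days. Survival, behavior, body weight and liver enzymes (AST, ALT) were monitored.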

[11] = tested on: Rattus norvegicus; experiment: Antiinflammatory activity in collagen-induced arthritis Lewis rat model assessed as inhibition of paw edema at 2 to 30 mg/kg, po BID for 28 days measured on […] by Plethysmometer; format: functional, organism-based
How it was run: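 Female Lewis SPF rats, 6 weeks old (n = 8/group), were immunized at the tail base with 900 μg bovine type II collagen in Freund's complete adjuvant (4 mg/mL M. tuberculosis) on day 0. A 450 μg boost followed on day 7. Compound in 5% aqueous gum arabic was gavaged b.i.d. for 28 days from day 0, against vehicle; methotrexate 3×/week served as positive control. Hind-limb volume was read by plethysmometer on days 0, 12, 14, 21 and 28, as % increase over day 0.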

[12] = biological target: CYP2C19 (Homo sapiens, UniProt P33261); experiment: Inhibition of CYP2C19 at 1 uM; format: ADME
Chain of CYP2C19 (P33261 whole entry): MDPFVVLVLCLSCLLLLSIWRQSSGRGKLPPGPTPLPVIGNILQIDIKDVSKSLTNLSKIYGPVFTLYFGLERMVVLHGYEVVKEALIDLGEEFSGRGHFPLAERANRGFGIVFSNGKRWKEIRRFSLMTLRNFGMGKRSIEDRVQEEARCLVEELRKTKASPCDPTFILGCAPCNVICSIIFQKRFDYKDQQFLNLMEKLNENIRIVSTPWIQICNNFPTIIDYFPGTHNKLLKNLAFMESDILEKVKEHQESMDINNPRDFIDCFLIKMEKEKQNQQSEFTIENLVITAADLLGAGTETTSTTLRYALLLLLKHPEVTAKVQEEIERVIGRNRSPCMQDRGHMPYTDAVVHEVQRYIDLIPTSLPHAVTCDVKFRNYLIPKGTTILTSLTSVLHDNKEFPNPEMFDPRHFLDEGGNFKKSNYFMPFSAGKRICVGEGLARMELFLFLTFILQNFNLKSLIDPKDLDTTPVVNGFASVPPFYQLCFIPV

[13] = tested on: Mus musculus; experiment: Toxicity in ICR mouse assessed as increase in ALT level at 300 mg/kg, po QD for 14 days; format: organism-based; parameters: dose 300 mg/kg, route oral; conditions: in vivo, 336 h; how it was run: as §2
[14] = Aqueous solubility of the compound at pH 7.4; format: physicochemical
[15] = species on record: Mus musculus; experiment: Antiinflammatory activity in Freund's adjuvant-induced C57BL/6 mouse assessed as decrease in inflammatory cell infiltrates in brain; format: functional, organism-based; how it was run: as §1
[16] = Tmax in rat at 5 mg/kg, po; format: ADME, organism-based; parameters: dose 5 mg/kg, route oral; conditions: in vivo
How it was run: (§3)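 Rats, not fasted, received a single intravenous or oral dose.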

[17] = tested on: Mus musculus; experiment: Toxicity in ICR mouse assessed as vacuolar degeneration in kidney at 300 mg/kg, po QD for 14 days; format: organism-based; parameters: dose 300 mg/kg, route oral; conditions: in vivo, 336 h
[18] = Tmax in rat at 100 mg/kg, po; format: ADME, organism-based; parameters: dose 100 mg/kg, route oral; conditions: in vivo; how it was run: as §3
[19] = tested on: Rattus norvegicus; experiment: Inhibition of bone resorption in joints of collagen-induced arthritis Lewis rat model at 30 mg/kg, po BID for 28 days; format: functional, organism-based; parameters: dose 30 mg/kg
How it was run: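 Female Lewis SPF rats, 6 weeks old (n = 8/group). CIA was induced on day 0 by intradermal injection at the tail base of 900 μg bovine type II collagen in Freund's complete adjuvant, with a 450 μg boost on day 7. Compound in 5% gum arabic was given by gavage b.i.d. for 28 days from day 0. Hind-paw radiographs were taken on day 29 and scored blind from 0 to 4, averaging both legs. Two-tailed t test.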

[20] = AUC (0 to 24 hrs) in rat at 30 mg/kg, po; format: ADME, organism-based; parameters: time < 24 hr, dose 30 mg/kg, route oral; conditions: plasma
[21] = Half life in rat at 5 mg/kg, iv; format: ADME, organism-based; parameters: dose 5 mg/kg, route intravenous; conditions: in vivo
[22] = tested on: Rattus norvegicus; experiment: Oral bioavailability in rat at 5 mg/kg, po; format: ADME, organism-based; conditions: in vivo; how it was run: as §3
[23] = AUC (0 to 24 hrs) in rat at 5 mg/kg, po; format: ADME, organism-based; parameters: time < 24 hr, dose 5 mg/kg, route oral; conditions: plasma
[24] = AUC (0 to 24 hrs) in rat at 100 mg/kg, po; format: ADME, organism-based; parameters: time < 24 hr, dose 100 mg/kg, route oral; conditions: plasma

Compound Cc1nn(C)c2nc(N(C)CCN(C)C)c(C(=O)NC(=O)Nc3cccc(OC(C)C)c3)cc12.Cl has a half-life [1] of over 24 h, an inhibition at 1 µM [2] of 11% and an inhibition at 1 µM [3] of 4%. For the same compound, the Drug uptake [4] was “Active”, the solubility [5] was 31.3 µg/mL and the Activity [6] was 32.7 days. The Activity [7] was “Non-toxic”, the inhibition at 100 µM [8] was 73% and the Activity [9] was “Active”. For the same compound, the Activity [10] was “Non-toxic”, the Activity [11] was “Dose-dependent effect” and the inhibition at 1 µM [12] was -8%. The Activity [13] was “Toxic”, the solubility [14] was 7.8 µg/mL and the Activity [15] was “Active”. For the same compound, the Tmax [16] was 5 h, the Activity [17] was “Toxic” and the Tmax [18] was 3 h. For the same compound, the Activity [19] was “Active”, the AUC(0-t) at 24 h [20] was 5570 ng·h/mL and the half-life [21] was 10 h. The F [22] was 60%, the AUC(0-t) at 24 h [23] was 1620 ng·h/mL and the AUC(0-t) at 24 h [24] was 15100 ng·h/mL.
